Assay results as given in ChEMBL document CHEMBL3526142, “Biotransformation of a novel antimitotic agent, I-387, by mouse, rat, dog, monkey, and human liver microsomes and in vivo pharmacokinetics in mice” (Drug Metab Dispos, 2011).

Legend:
[1] = Tmax in ICR mouse at 5 mg/kg, ip by LC-MS/MS analysis; format: ADME, organism-based; design: dose 5 mg/kg, route intraperitoneal; details: in vivo
Method in brief: (§1)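 Male ICR mice (20–25 g) given the compound intraperitoneally or by gavage in 10% DMSO/PEG300. Three to four mice were sacrificed per time point and plasma collected from the vena cava. Plasma was precipitated with acetonitrile containing internal standard and analysed by LC-MS/MS. Noncompartmental analysis of mean concentration-time data: terminal t1/2 = ln2/λz; Tmax by inspection; n = 3/dose group.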

[2] = Mean residence time (infinity) in ICR mouse at 5 mg/kg, iv by LC-MS/MS analysis; format: ADME, organism-based; design: dose 5 mg/kg, route intravenous; details: in vivo
Method in brief: (§2)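 Male ICR mice (5–6 weeks, 20–25 g), single doses of 1, 5 or 15 mg/kg in 10% DMSO/PEG300, given iv by tail vein, ip, or orally by gavage. Three to four mice per time point, euthanized under isoflurane, blood drawn from posterior vena cava. Plasma protein precipitated with acetonitrile containing internal standard, then LC-MS/MS (MRM m/z 388.2→192). Noncompartmental analysis of mean concentration-time data, AUCinf by trapezoidal rule with extrapolation, CL = dose/AUCinf, Cmax read from the curve. F = (AUCnon-iv × dose iv)/(AUCiv × dose non-iv). n = 3 per dose group.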

[3] = Mean residence time (infinity) in ICR mouse at 5 mg/kg, ip by LC-MS/MS analysis; format: ADME, organism-based; design: dose 5 mg/kg, route intraperitoneal; details: in vivo; method in brief: as §2
[4] = Terminal half life in ICR mouse at 15 mg/kg, ip by LC-MS/MS analysis; format: ADME, organism-based; design: dose 15 mg/kg, route intraperitoneal; details: in vivo, read-out: beta t1/2 (converted); method in brief: as §1
[5] = Mean residence time (infinity) in ICR mouse at 15 mg/kg, iv by LC-MS/MS analysis; format: ADME, organism-based; design: dose 15 mg/kg, route intravenous; details: in vivo; method in brief: as §2
[6] = Bioavailability in ICR mouse at 15 mg/kg, ip by LC-MS/MS analysis; format: ADME, organism-based; details: in vivo; method in brief: as §2
[7] = Drug metabolism in monkey liver microsomes assessed as (3-(1H-indol-2-yl)phenyl)(3,4,5-trimethoxyphenyl)methanol formation at 0.5 uM after 2 hrs by LC-MS/MS analysis in presence of 3 mM NADPH; format: ADME, Macaca mulatta; details: rhesus monkey
Method in brief: (§3)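 Pooled liver microsomes (1 mg/ml protein) incubated with 0.5 µM substrate and 3 mM NADPH in 65 mM potassium phosphate, pH 7.4, 1% methanol, at 37°C for 2 h. Stopped with ice-cold acetonitrile containing internal standard, centrifuged. Supernatant analysed by LC-MS/MS on a C18 column, 15-min gradient, with product ion scans for metabolite identification.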

[8] = Cmax in ICR mouse at 1 mg/kg, iv by LC-MS/MS analysis; format: ADME, organism-based; design: dose 1 mg/kg, route intravenous; details: in vivo; method in brief: as §2
[9] = Mean residence time (infinity) in ICR mouse at 1 mg/kg, ip by LC-MS/MS analysis; format: ADME, organism-based; design: dose 1 mg/kg, route intraperitoneal; details: in vivo; method in brief: as §2
[10] = AUC (infinity) in ICR mouse at 1 mg/kg, po via gavage by LC-MS/MS analysis; format: ADME, organism-based; design: time infinity, dose 1 mg/kg, route oral; details: plasma; method in brief: as §2
[11] = Tmax in ICR mouse at 5 mg/kg, po by LC-MS/MS analysis; format: ADME, organism-based; design: dose 5 mg/kg, route oral; details: in vivo
Method in brief: (§4)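 Male ICR mice (5–6 weeks, 20–25 g) dosed by gavage in 10% DMSO in PEG300. Three to four mice per time point were euthanized under isoflurane and blood taken from the posterior vena cava. Plasma was acetonitrile-precipitated and analysed by LC-MS/MS (MRM m/z 388.2→192). Tmax read by visual inspection. F = (AUC_oral × dose_iv)/(AUC_iv × dose_oral), with AUC_inf by trapezoidal rule; n = 3/dose group.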

[12] = Bioavailability in ICR mouse at 5 mg/kg, ip by LC-MS/MS analysis; format: ADME, organism-based; details: in vivo; method in brief: as §2
[13] = Clearance in ICR mouse at 15 mg/kg, iv by LC-MS/MS analysis; format: ADME, organism-based; design: dose 15 mg/kg, route intravenous; details: in vivo; method in brief: as §2
[14] = Tmax in ICR mouse at 1 mg/kg, po by LC-MS/MS analysis; format: ADME, organism-based; design: dose 1 mg/kg, route oral; details: in vivo; method in brief: as §4
[15] = AUC (infinity) in ICR mouse at 5 mg/kg, iv by LC-MS/MS analysis; format: ADME, organism-based; design: time infinity, dose 5 mg/kg, route intravenous; details: plasma; method in brief: as §2
[16] = Metabolic stability in mouse liver microsomes assessed as half life during phase 1 and 2 at 0.5 uM by LC-MS/MS analysis in presence of 3 mM NADPH and […] UDPGA; format: ADME; details: read-out: alphat1/2
[17] = Oral bioavailability in ICR mouse at 15 mg/kg via gavage after 30 mins by LC-MS/MS analysis; format: ADME, organism-based; details: in vivo; method in brief: as §4
[18] = Tmax in ICR mouse at 15 mg/kg, ip by LC-MS/MS analysis; format: ADME, organism-based; design: dose 15 mg/kg, route intraperitoneal; details: in vivo; method in brief: as §1
[19] = Metabolic stability in human liver microsomes assessed as half life during phase 1 and 2 at 0.5 uM by LC-MS/MS analysis in presence of 3 mM NADPH and 5 mM UDPGA; details: read-out: alphat1/2
[20] = Cmax in ICR mouse at 5 mg/kg, po via gavage by LC-MS/MS analysis; format: ADME, organism-based; design: dose 5 mg/kg, route oral; details: in vivo; method in brief: as §2
[21] = Cmax in ICR mouse at 15 mg/kg, ip by LC-MS/MS analysis; format: ADME, organism-based; design: dose 15 mg/kg, route intraperitoneal; details: in vivo; method in brief: as §2
[22] = Mean residence time (infinity) in ICR mouse at 15 mg/kg, ip by LC-MS/MS analysis; format: ADME, organism-based; design: dose 15 mg/kg, route intraperitoneal; details: in vivo; method in brief: as §2
[23] = Tmax in ICR mouse at 1 mg/kg, ip by LC-MS/MS analysis; format: ADME, organism-based; design: dose 1 mg/kg, route intraperitoneal; details: in vivo; method in brief: as §1
[24] = Clearance in ICR mouse at 5 mg/kg, iv by LC-MS/MS analysis; format: ADME, organism-based; design: dose 5 mg/kg, route intravenous; details: in vivo; method in brief: as §2
[25] = Drug level in monkey liver microsomes assessed as compound retention time treated with 0.5 uM I-387 after 2 hrs by LC-MS/MS analysis; format: ADME, Macaca mulatta; details: rhesus monkey; method in brief: as §3
[26] = Antitumor activity against human MESSA/DX5 cells xenografted in nu/nu mouse assessed as decrease in tumor growth at 10 mg/kg, ip 2 days per week for weeks; format: functional; details: MES-SA/Dx5, ip, 48 h, route intraperitoneal
[27] = Terminal half life in ICR mouse at 1 mg/kg, iv by LC-MS/MS analysis; format: ADME, organism-based; design: dose 1 mg/kg, route intravenous; details: in vivo, read-out: beta t1/2 (converted)
Method in brief: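 Tail-vein injection in male ICR mice (5–6 weeks), vehicle 10% DMSO in PEG300. Serial terminal sampling of 3–4 mice per time point, with posterior vena cava blood. Plasma was acetonitrile-precipitated and measured by LC-MS/MS. Noncompartmental analysis of mean data: t1/2 = ln2/λz, CL = dose/AUC_inf, Vd_ss = CL × MRT_inf; n = 3/dose group.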

[28] = AUC (infinity) in ICR mouse at 15 mg/kg, ip by LC-MS/MS analysis; format: ADME, organism-based; design: time infinity, dose 15 mg/kg, route intraperitoneal; details: plasma; method in brief: as §2
[29] = Drug metabolism in mouse liver microsomes assessed as (3-(1H-indol-2-yl)phenyl)(3,4,5-trimethoxyphenyl)methanol formation at 0.5 uM after 2 hrs by LC-MS/MS analysis in presence of 3 mM NADPH; format: ADME; method in brief: as §3
[30] = Mean residence time (infinity) in ICR mouse at 1 mg/kg, iv by LC-MS/MS analysis; format: ADME, organism-based; design: dose 1 mg/kg, route intravenous; details: in vivo; method in brief: as §2

- Tmax [1]: 5 min
- MRT inf [2]: 3.3 h
- MRT inf [3]: 5.5 h
- half-life [4]: 8.3 h
- MRT inf [5]: 8.8 h
- bioavailability [6]: 94%
- Drug metabolism [7]: metabolite_detected
- Cmax [8]: 550 ng/mL
- MRT inf [9]: 6.4 h
- AUC(0-inf) [10]: 148 ng·h/mL
- Tmax [11]: 0.5 h
- bioavailability [12]: 95%
- clearance [13]: 19 mL/min/kg
- Tmax [14]: 0.5 h
- AUC(0-inf) [15]: 3950 ng·h/mL
- half-life at 0.5 µM [16]: 0.65 h
- bioavailability [17]: 8%
- Tmax [18]: 0.167 h
- half-life at 0.5 µM [19]: 0.5 h
- Cmax [20]: 100 ng/mL
- Cmax [21]: 4290 ng/mL
- MRT inf [22]: 7 h
- Tmax [23]: 5 min
- clearance [24]: 22 mL/min/kg
- Retention_time [25]: 11.3 min
- half-life [27]: 7 h
- AUC(0-inf) [28]: 12600 ng·h/mL
- Drug metabolism [29]: metabolite_detected
- MRT inf [30]: 3 h
Structure (SMILES): COc1cc(C(=O)c2cccc(-c3cc4ccccc4[nH]3)c2)cc(OC)c1OC
- inhibition in vivo at 10 mg/kg [26]: 76%
